# From ChEMBL document CHEMBL1126621 (J Med Chem, 1993)
# Bridge positions count the residues as written; N and C are the ends. Square brackets hold non-standard residues; d marks the D form. Peptide text beside a SMILES is read from it. Pen = CC(C)(S)[C@H](N)C(=O)O
# Tests used:
# Mu-type opioid receptor = Mu-type opioid receptor (Cavia porcellus, UniProt P97266); assay: Inhibition of [3H]PL-17 binding to mu opioid receptor of guinea pig brain homogenate
# [1] = molecular target: Delta-type opioid receptor (Mus musculus, UniProt P32300); assay: Inhibition of delta-selective antagonist binding to opioid receptor of mouse vas dferens
# Delta-type opioid receptor, sequence (P32300 whole entry): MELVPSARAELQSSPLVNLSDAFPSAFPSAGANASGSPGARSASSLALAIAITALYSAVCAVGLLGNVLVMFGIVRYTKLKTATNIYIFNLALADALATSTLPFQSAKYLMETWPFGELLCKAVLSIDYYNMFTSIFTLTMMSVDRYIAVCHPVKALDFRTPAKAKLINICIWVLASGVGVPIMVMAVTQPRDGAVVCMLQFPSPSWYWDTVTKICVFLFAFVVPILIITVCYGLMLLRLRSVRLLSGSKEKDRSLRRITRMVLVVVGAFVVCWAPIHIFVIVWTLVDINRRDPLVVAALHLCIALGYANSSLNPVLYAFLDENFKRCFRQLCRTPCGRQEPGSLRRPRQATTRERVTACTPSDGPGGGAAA
# Summary of the method: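 Mouse vas deferens at 500 mg tension in Mg-free Krebs, 37 °C, 95% O2/5% CO2. Field-stimulated with 2-ms supramaximal pulses; isometric contractions recorded. Cumulative concentration-response. At least 2 assays in duplicate.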
# [2] = molecular target: T1, Kappa-type opioid receptor (Cavia porcellus, UniProt P41144); assay: (§1) Inhibition of [3H]U-69593 binding to kappa opioid receptor of guinea pig brain homogenate
# T1 sequence (P41144 whole entry): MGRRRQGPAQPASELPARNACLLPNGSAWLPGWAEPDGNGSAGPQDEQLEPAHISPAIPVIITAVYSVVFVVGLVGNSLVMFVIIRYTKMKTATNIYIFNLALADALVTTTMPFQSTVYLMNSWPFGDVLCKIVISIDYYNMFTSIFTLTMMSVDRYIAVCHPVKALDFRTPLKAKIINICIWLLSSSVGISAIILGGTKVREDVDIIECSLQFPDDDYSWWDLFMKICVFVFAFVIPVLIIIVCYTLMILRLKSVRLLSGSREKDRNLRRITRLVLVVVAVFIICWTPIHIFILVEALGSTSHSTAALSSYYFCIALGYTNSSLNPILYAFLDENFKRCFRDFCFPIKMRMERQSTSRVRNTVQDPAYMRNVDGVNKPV
# Summary of the method: (§2)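 Adult male Hartley guinea pig whole-brain membranes in 50 mM Tris-HCl pH 7.4, preincubated 25 °C 30 min to strip endogenous peptides. Assay buffer: Tris with BSA, bestatin, bacitracin, captopril, PMSF. Ten concentrations over 800-fold range, duplicate tubes. 10 μM naltrexone defined nonspecific binding. 25 °C for 3 h, then PEI-treated GF/B filtration and scintillation counting. One/two-site nonlinear regression or logistic fit. ≥3 independent runs, mean ± SEM.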
# [3] = Relative affinity for delta and kappa opioid receptors of guinea pig brain homogenate; details: Cavia porcellus
# [4] = molecular target: T1, Kappa-type opioid receptor; assay: as §1; remark: listed apart in the source
# Summary of the method: as §2, with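 “PMSF. Radioligand: [3H]DPDPE 1.0 nM (δ) or [3H]U-69,593 0.75 nM (κ).” for “PMSF.”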
# Mu-type opioid receptor, sequence (P97266 whole entry): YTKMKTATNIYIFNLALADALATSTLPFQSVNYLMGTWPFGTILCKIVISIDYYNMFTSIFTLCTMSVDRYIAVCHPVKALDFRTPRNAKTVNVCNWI
Compound,IC50 (Mu-type opioid receptor),IC50 [1],IC50 [2],Selectivity [3],IC50 [4]
CC[C@H](C)[C@@H]1NC(=O)[C@H](CCCN=C(N)N)NC(=O)[C@H](CCCN=C(N)N)NC(=O)[C@@H](NC(=O)[C@H](Cc2ccccc2)NC(=O)CNC(=O)CNC(=O)[C@@H](N)Cc2ccc(O)cc2)CSSC[C@@H](C(=O)N2CCC[C@H]2C(=O)N[C@@H](CCCCN)C(N)=O)NC1=O (H-YGGFCRRICPK-NH2; disulfide 5-9),6.43 nM,> 3000 nM,0.868 nM,–,–
CC(C)C[C@H](NC(=O)[C@H](Cc1ccccc1)NC(=O)CNC(=O)CNC(=O)[C@@H](N)Cc1ccc(O)cc1)C(=O)N[C@@H](CCCN=C(N)N)C(=O)N[C@@H](CCCN=C(N)N)C(=O)N[C@@H]1CSSC[C@@H](C(=O)N[C@@H](CCCCN)C(=O)O)NC(=O)[C@@H](CCCCN)NC(=O)[C@@H]2CCCN2C(=O)[C@@H](CCCN=C(N)N)NC1=O,–,–,–,56,–
CC[C@H](C)[C@@H]1NC(=O)[C@H](CCCNC(=N)N)NC(=O)[C@H](CCCNC(=N)N)NC(=O)[C@@H](NC(=O)[C@H](Cc2ccccc2)NC(=O)CNC(=O)CNC(=O)[C@@H](N)Cc2ccc(O)cc2)CSSC[C@@H](C(N)=O)NC(=O)[C@H](CC(C)C)NC(=O)[C@H](CCCCN)NC(=O)[C@H]2CCCN2C(=O)[C@H](CCCNC(=N)N)NC1=O,2.48 nM,4100 nM,0.21 nM,–,–
CC[C@H](C)[C@H]1NC(=O)[C@H](CCCN=C(N)N)NC(=O)[C@@H](CCCN=C(N)N)NC(=O)[C@H](NC(=O)[C@H](Cc2ccccc2)NC(=O)CNC(=O)CNC(=O)[C@@H](N)Cc2ccc(O)cc2)C(C)(C)SSC[C@H](C(=O)O)NC(=O)[C@H]2CCCN2C(=O)[C@H](CCCN=C(N)N)NC1=O,–,–,–,165,–
CC[C@H](C)[C@@H]1NC(=O)[C@H](CCCN=C(N)N)NC(=O)[C@H](CCCN=C(N)N)NC(=O)[C@@H](NC(=O)[C@H](Cc2ccccc2)NC(=O)CNC(=O)CNC(=O)[C@@H](N)Cc2ccc(O)cc2)CSSC[C@@H](C(=O)N[C@@H](CCCN=C(N)N)C(=O)N[C@@H](CCCCN)C(N)=O)NC1=O (H-YGGFCRRICRK-NH2; disulfide 5-9),5.81 nM,6260 nM,–,–,0.42 nM
CC[C@H](C)[C@H]1NC(=O)[C@H](CCCN=C(N)N)NC(=O)[C@@H](CCCN=C(N)N)NC(=O)[C@H](NC(=O)[C@H](Cc2ccccc2)NC(=O)CNC(=O)CNC(=O)[C@@H](N)Cc2ccc(O)cc2)CSSC[C@H](C(=O)O)NC(=O)[C@@H](CC(C)C)NC(=O)[C@H](CCCCN)NC(=O)C2CCCN2C(=O)[C@H](CCCN=C(N)N)NC1=O (stereo in doubt),–,–,–,46,–
CC[C@H](C)[C@H]1NC(=O)[C@H](CCCN=C(N)N)NC(=O)[C@@H](CCCN=C(N)N)NC(=O)[C@H](NC(=O)[C@H](Cc2ccccc2)NC(=O)CNC(=O)CNC(=O)[C@@H](N)Cc2ccc(O)cc2)CSSC[C@H](C(=O)N[C@H](CCCN=C(N)N)C(=O)N[C@H](CCCCN)C(=O)O)NC1=O,–,–,–,43,–
CC[C@H](C)[C@H]1NC(=O)[C@H](CCCN=C(N)N)NC(=O)[C@@H](CCCN=C(N)N)NC(=O)[C@H](NC(=O)[C@H](Cc2ccccc2)NC(=O)CNC(=O)[C@@H](C)NC(=O)[C@@H](N)Cc2ccc(O)cc2)CSSC[C@H](C(=O)O)NC(=O)[C@H]2CCCN2C(=O)[C@H](CCCN=C(N)N)NC1=O,–,–,–,1.3,–
CC[C@H](C)[C@@H]1NC(=O)[C@H](CCCNC(=N)N)NC(=O)[C@@H](NC(=O)[C@H](CC(C)C)NC(=O)[C@H](Cc2ccccc2)NC(=O)CNC(=O)CNC(=O)[C@@H](N)Cc2ccc(O)cc2)CSSC[C@@H](C(=O)N[C@@H](CCCCN)C(N)=O)NC(=O)[C@H](CCCNC(=N)N)NC1=O (H-YGGFLCRIRCK-NH2; disulfide 6-10),0.091 nM,92.6 nM,0.047 nM,–,–
CC[C@H](C)[C@H]1NC(=O)[C@H](CCCN=C(N)N)NC(=O)[C@@H](CCCN=C(N)N)NC(=O)[C@H](NC(=O)[C@H](Cc2ccccc2)NC(=O)CNC(=O)CNC(=O)[C@@H](N)Cc2ccccc2)CSSC[C@H](C(=O)O)NC(=O)[C@H]2CCCN2C(=O)[C@H](CCCN=C(N)N)NC1=O,–,–,–,26,–
CC[C@H](C)[C@@H]1NC(=O)[C@H](CCCN=C(N)N)NC(=O)[C@H](CCCN=C(N)N)NC(=O)[C@@H](NC(=O)[C@H](Cc2ccccc2)NC(=O)CNC(=O)[C@@H](C)NC(=O)[C@@H](N)Cc2ccc(O)cc2)CSSC[C@@H](C(N)=O)NC(=O)[C@@H]2CCCN2C(=O)[C@H](CCCN=C(N)N)NC1=O,9.69 nM,> 6000 nM,81.2 nM,–,–
CC[C@H](C)[C@H]1NC(=O)[C@H](CCCN=C(N)N)NC(=O)[C@@H](NC(=O)[C@H](CC(C)C)NC(=O)[C@H](Cc2ccccc2)NC(=O)CNC(=O)CNC(=O)[C@@H](N)Cc2ccc(O)cc2)CSSC[C@@H](C(=O)N[C@@H](CCCCN)C(=O)O)NC(=O)[C@H](CCCN=C(N)N)NC1=O,–,–,–,10,–
CC[C@H](C)[C@@H]1NC(=O)[C@@H](CCCN=C(N)N)NC(=O)[C@H](CCCN=C(N)N)NC(=O)[C@H](NC(=O)[C@H](Cc2ccccc2)NC(=O)CNC(=O)CNC(=O)[C@@H](N)Cc2ccc(O)cc2)CSSC[C@H](C(=O)N[C@@H](CCCCN)C(=O)O)NC(=O)[C@@H](CCCN=C(N)N)NC1=O,–,–,–,139,–
CC(C)C[C@H](NC(=O)[C@H](Cc1ccccc1)NC(=O)CNC(=O)CNC(=O)[C@@H](N)Cc1ccc(O)cc1)C(=O)N[C@@H](CCCN=C(N)N)C(=O)N[C@@H](CCCN=C(N)N)C(=O)N[C@H]1CSSC[C@H](C(N)=O)NC(=O)[C@H](CC(C)C)NC(=O)[C@H](CCCCN)NC(=O)[C@@H]2CCCN2C(=O)[C@H](CCCN=C(N)N)NC1=O,0.38 nM,9.17 nM,0.035 nM,–,–
CC[C@H](C)[C@@H]1NC(=O)[C@H](CCCN=C(N)N)NC(=O)[C@H](CCCN=C(N)N)NC(=O)[C@@H](NC(=O)[C@H](Cc2ccccc2)NC(=O)CNC(=O)CNC(=O)[C@@H](N)Cc2ccc(O)cc2)CSSC[C@@H](C(=O)N[C@@H](CCCCN)C(N)=O)NC(=O)[C@H](CCCN=C(N)N)NC1=O (H-YGGFCRRIRCK-NH2; disulfide 5-10),4.26 nM,> 3000 nM,0.593 nM,–,–
CC(C)C[C@H](NC(=O)[C@H](Cc1ccccc1)NC(=O)CNC(=O)CNC(=O)[C@@H](N)Cc1ccc(O)cc1)C(=O)N[C@@H](CCCN=C(N)N)C(=O)N[C@@H](CCCN=C(N)N)C(=O)N[C@H]1CSSC[C@H](C(=O)O)NC(=O)[C@@H](CC(C)C)NC(=O)[C@H](CCCCN)NC(=O)[C@H]2CCCN2C(=O)[C@H](CCCN=C(N)N)NC1=O,–,–,–,55,–
CC[C@H](C)[C@H]1NC(=O)[C@H](CCCN=C(N)N)NC(=O)[C@@H](CCCN=C(N)N)NC(=O)[C@H](NC(=O)[C@H](Cc2ccccc2)NC(=O)CNC(=O)CNC(=O)[C@@H](N)Cc2ccc(O)cc2)CSSC[C@H](C(=O)N2CCC[C@@H]2C(=O)N[C@H](CCCCN)C(=O)O)NC1=O,–,–,–,36,–
CC[C@H](C)[C@@H]1NC(=O)[C@H](CCCNC(=N)N)NC(=O)[C@H](CCCNC(=N)N)NC(=O)[C@@H](NC(=O)[C@H](Cc2ccccc2)NC(=O)CNC(=O)CNC(=O)[C@@H](N)Cc2ccccc2)CSSC[C@@H](C(N)=O)NC(=O)[C@@H]2CCCN2C(=O)[C@H](CCCNC(=N)N)NC1=O (H-FGGFCRRIRPC-NH2; disulfide 5-11),61.2 nM,> 3000 nM,15.1 nM,–,–
CC[C@H](C)[C@@H]1NC(=O)[C@H](CCCN=C(N)N)NC(=O)[C@H](CCCN=C(N)N)NC(=O)[C@@H](NC(=O)[C@H](Cc2ccccc2)NC(=O)CNC(=O)CNC(=O)[C@@H](N)Cc2ccc(O)cc2)C(C)(C)SSC[C@@H](C(N)=O)NC(=O)[C@@H]2CCCN2C(=O)[C@H](CCCN=C(N)N)NC1=O (H-YGGF[Pen]RRIRPC-NH2; disulfide 5-11),1.26 nM,> 6000 nM,0.522 nM,–,–
CC(C)C[C@H](NC(=O)[C@H](Cc1ccccc1)NC(=O)CNC(=O)CNC(=O)[C@@H](N)Cc1ccc(O)cc1)C(=O)N[C@@H](CCCNC(=N)N)C(=O)N[C@@H](CCCNC(=N)N)C(=O)N[C@@H]1CSSC[C@H](C(=O)N[C@@H](CCCCN)C(N)=O)NC(=O)[C@H](CCCCN)NC(=O)[C@@H]2CCCN2C(=O)[C@H](CCCNC(=N)N)NC1=O,0.674 nM,25.3 nM,0.116 nM,–,–
